rCAG binder: molecules binding r(CAG) RNA repeats; r(CAG) RNA repeat, TO-PRO-1 dye displacement fluorescence; inhibition, % at 3 µM; AID 651821; 370,000 tested, 1.3% active;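 active means inhibition above the plate cutoff, the mean of all test compounds on that plate plus 3 SD, cut at about 35% in these data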;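 further: higher means more dye released from RNA so lower well fluorescence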
HCV core dimer: HCV core protein dimerization inhibition; TR-FRET GST/Flag-core106 dimerization, 1536-well; inhibition, % at 5 µM; 300,000 tested, 0.33% active;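 active means inhibition above the mean of all tested compounds plus 3 SD, set per screening campaign, cut at about 45% in these data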
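Material: GST/Flag-tagged HCV core106 proteins. Incubation: 4 h, 22.5 °C incubation. Read-out basis: inhibition (%) from 671 over 617 nm ratio. Measured by: TR-FRET, excitation 340 nm, emission 617 and 671 nm.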
ABHD5 PLIN5 PPI: inhibitors of human ABHD5-perilipin-5 interaction | 360,000 tested, 0.78% active | Q00G26+Q8WTS1 | inhibition, % at 4 µM | Split G. princeps luciferase complementation, luminescence, 4 h;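 active means inhibition above the mean inhibition across every tested compound plus 3 SD, cut at about 22% in these data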
NadD block: inhibitors of Staphylococcus aureus NadD. inhibition, % at 20 µM. purified NadD enzyme, colorimetric absorbance read-out. AID 602399. 360,000 tested, 0.78% active; in the data active means inhibition above about 26%
NadD inh conf: NadD (S. aureus) inhibition, single concentration confirmation; shares compounds with NadD block; 2,000 tested, 13% active; AID 624309; inhibition, % at 20 µM; purified S. aureus NadD, colorimetric enzyme assay; in the data active means inhibition mostly above about 42%, no sharp cut-off; inactive means mostly below about 42%
Of the large screens only hits and unclear results are named; the others gave an inactive call (follow-up assays come after a bar, where shown). Hits are enriched below; roughly 2.6% of the tested compounds scored in any of these assays.

C=CCN(CC#Cc1ccccc1)Cc1ccc(OC)cc1OC	none (no result: HCV core dimer, ABHD5 PLIN5 PPI, NadD block)
CC(C)C[C@H]1CNC(=O)C(=O)N1C[C@@H]1CCCN1C[C@H](Cc1ccc(O)cc1)N1C[C@H](Cc2ccccc2)N(CC2CCCCC2)C(=O)C1=O	none (no result: HCV core dimer)
C[C@H](O)[C@@H]1CN2CCc3ccc(-c4ccc5c(c4)OCO5)cc3[C@@H]2C[C@@H]1N(C)Cc1cc(Cl)cc(Cl)c1	none (no result: HCV core dimer, ABHD5 PLIN5 PPI, NadD block)
CCOc1ccc(C(=O)Nc2cc(NC(=O)c3ccc(OCC)c(Cl)c3)cc(C(=O)O)c2)cc1Cl	NadD block 30.2 (no result: HCV core dimer) | NadD inh conf inactive
S=c1[nH]c2ccc3ccccc3c2[nH]1	none
COc1ccc(Cn2cc(CN3[C@@H](C)COc4cc(Br)ccc4S3(=O)=O)nn2)cc1	none (no result: HCV core dimer, ABHD5 PLIN5 PPI, NadD block)
Cc1cc2cc(CNC(=S)NC3CCCCC3)ccc2n1C	NadD block 33.9 | NadD inh conf inactive
Cc1cc(C)c2cc(C#N)c(N3CCCN(S(=O)(=O)c4ccccc4)CC3)nc2c1	none (no result: rCAG binder, ABHD5 PLIN5 PPI, NadD block)
Cc1ccc(Cn2c(C(C)Nc3nc(-c4ccc(Cl)c([N+](=O)[O-])c4)cs3)nc3cc(C(F)(F)F)ccc32)cc1 (centres undefined)	NadD block 37 | NadD inh conf inactive
CCCCCCCCN1C(=O)[C@H](CC(=O)NCc2cccc(C(F)(F)F)c2)C[C@@]2(C(=O)OC)CC(C)(C)CC=C12	none (no result: HCV core dimer, NadD block)
Cc1ccc(NC(=O)Cn2nnc(-c3ccccc3F)n2)cc1C	none (no result: HCV core dimer, ABHD5 PLIN5 PPI, NadD block)
O=C(Nc1c(-c2ccc(F)c(F)c2)nc2ncccn12)C1CC1	none (no result: HCV core dimer, ABHD5 PLIN5 PPI, NadD block)
COc1ccc(NC(=O)c2cccc(N3C(=O)c4cccc([N+](=O)[O-])c4C3=O)c2)cc1	none
O=C(CC(C(=O)O)c1cccc(Cl)c1)c1ccccc1 (centres undefined)	none
O=S1(=O)CC(N2CCN(CC3CC3)CC2)CN1Cc1ccccc1 (centres undefined)	none (no result: HCV core dimer)
COc1cc(/C=C2\CCC/C(=C\c3ccc(O)c(OC)c3)C2=O)ccc1O	none
CCN(CC)C(=O)c1sc2nc(-c3cccs3)cc(-c3cccs3)c2c1N	NadD block 73 | NadD inh conf inactive
O=C1CC(/C=C/c2ccc(Cl)cc2)=Nc2ccccc2N1	NadD block 33 | NadD inh conf inactive
O=C1NC[C@H](Cc2ccccc2)N(C[C@H]2CCCN2C[C@H](Cc2ccccc2)N2C[C@H](Cc3ccccc3)N(CC3CCCCCC3)C(=O)C2=O)C1=O	none (no result: HCV core dimer)
CNc1ccc(Br)cc(C(=O)/C=C/c2ccc(Cl)cc2Cl)c1=O	ABHD5 PLIN5 PPI 57, NadD block 62 | NadD inh conf inactive
C=CCn1c(C)cc(-c2csc(NC(=O)C3CCN(c4ncnc5sc(C)c(C)c45)CC3)n2)c1C	NadD block 32 (no result: HCV core dimer) | NadD inh conf inactive
CCOC(=O)C1=C(CSc2nc(-c3ccccc3)ccc2C#N)OC(N)=C(C#N)C1c1ccccc1 (centres undefined)	HCV core dimer 52.9, NadD block 36.9 | NadD inh conf inactive
Cc1nn(-c2ccccc2)c(Cl)c1C1C(C#N)=C(N)OC2=C1C(=O)CC(C)(C)C2 (centres undefined)	none
CC(C)c1[nH]nc2c1C(c1ccccc1)NC2=O (centres undefined)	none (no result: HCV core dimer, ABHD5 PLIN5 PPI, NadD block)
Cc1ccc(-c2c(C(=O)Nc3ccccc3C)c(C)[nH]c(=S)c2C#N)o1	NadD block 31.4 | NadD inh conf inactive
CCOc1cc(/C=N\NC(=O)Cn2nc([N+](=O)[O-])cc2C)ccc1OCc1cccc2ccccc12	NadD block 38.3 | NadD inh conf inactive
COCCn1c(=O)[nH]c(=O)c2c1nc(-c1ccc(-c3ccc(Cl)cc3[N+](=O)[O-])o1)n2Cc1ccccc1	HCV core dimer 55, NadD block 45 | NadD inh conf inactive
O=[N+]([O-])c1ccc(Cl)c(S(=O)(=O)Nc2ccc(-c3ccc(N4CCOCC4)nn3)cc2)c1	none
C[C@H](O)[C@@H]1CN2CCc3c([nH]c4ccccc34)[C@@H]2C[C@@H]1N(C)C(=S)NCCc1ccccc1	none (no result: HCV core dimer)
COc1cccc(C2C(C(=O)OC(C)C)=C(C)N=c3s/c(=C\c4ccc(C(=O)O)cc4)c(=O)n32)c1 (centres undefined)	none
C=CCN1[C@@H](Cc2ccccc2)COc2cc(N3CCSCC3)ccc2S1(=O)=O	none (no result: HCV core dimer)
Cc1sc2ncnc(N3CCC(C(=O)Nc4sc5c(c4C(N)=O)CCC(C)C5)CC3)c2c1C (centres undefined)	NadD block 30.5 (no result: HCV core dimer) | NadD inh conf inactive
CCCCCCCCOC(=O)c1c(CSC(=N)N)n(C)c2cc(Br)c(OC(C)=O)cc12	NadD block 42 | NadD inh conf inactive
Cc1nc(SCc2nc3cc(Cl)c(F)cc3[nH]2)c2oc3ccccc3c2n1	NadD block 36.6 (no result: HCV core dimer) | NadD inh conf inactive
